Test results as given in ChEMBL document CHEMBL4732237, “Discovery of 4-alkoxy-2-aryl-6,7-dimethoxyquinolines as a new class of topoisomerase I inhibitors endowed with potent in vitro anticancer activity” (2021).

Key:
Assay type in all cases: functional
Details in all cases: read-out: GI
K562 = experiment: Growth inhibition of human K562 cells at 10 uM incubated for 48 hrs by sulforhodamine B assay relative to control
Method in brief: (§1)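 NCI-60 single-dose screen. Cells were grown in RPMI 1640 with 5% FBS and 2 mM L-glutamine and plated 24 h before drug addition. Compound was added at one concentration in DMSO-derived medium and incubated for 48 h at 37 °C in 5% CO2. Read-out was SRB protein stain at 515 nm. Result is percent growth versus the no-drug control and the time-zero cell count; values below 0 indicate lethality.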

MOLT-4 = experiment: Growth inhibition of human MOLT-4 cells at 10 uM incubated for 48 hrs by sulforhodamine B assay relative to control
Method in brief: (§2)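 NCI one-dose screen. Cells grown in RPMI 1640 with 5% FBS and 2 mM L-glutamine, plated and incubated 24 h at 37 °C, 5% CO2. DMSO-dissolved drug added, then 48 h further incubation. Adherent cells fixed with cold TCA, suspension cells fixed after settling. Stained with 0.4% SRB, absorbance read at 515 nm. Reported as percent growth relative to no-drug control and time-zero cell number.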

SR = experiment: Growth inhibition of human SR cells at 10 uM incubated for 48 hrs by sulforhodamine B assay relative to control; method in brief: as §2
EKVX = experiment: Growth inhibition of human EKVX cells at 10 uM incubated for 48 hrs by sulforhodamine B assay relative to control; method in brief: as §1
HOP-62 = experiment: Growth inhibition of human HOP-62 cells at 10 uM incubated for 48 hrs by sulforhodamine B assay relative to control; method in brief: as §1
HOP-92 = experiment: Growth inhibition of human HOP-92 cells at 10 uM incubated for 48 hrs by sulforhodamine B assay relative to control; method in brief: as §1
NCI-H226 = experiment: Growth inhibition of human NCI-H226 cells at 10 uM incubated for 48 hrs by sulforhodamine B assay relative to control; method in brief: as §2
NCI-H23 = experiment: Growth inhibition of human NCI-H23 cells at 10 uM incubated for 48 hrs by sulforhodamine B assay relative to control; method in brief: as §2
NCI-H322M = experiment: Growth inhibition of human NCI-H322M cells at 10 uM incubated for 48 hrs by sulforhodamine B assay relative to control; method in brief: as §2
NCI-H460 = experiment: Growth inhibition of human NCI-H460 cells at 10 uM incubated for 48 hrs by sulforhodamine B assay relative to control; method in brief: as §2
NCI-H522 = experiment: Growth inhibition of human NCI-H522 cells at 10 uM incubated for 48 hrs by sulforhodamine B assay relative to control; method in brief: as §2
COLO 205 = experiment: Growth inhibition of human COLO 205 cells at 10 uM incubated for 48 hrs by sulforhodamine B assay relative to control; method in brief: as §1
KM12 = experiment: Growth inhibition of human KM12 cells at 10 uM incubated for 48 hrs by sulforhodamine B assay relative to control; method in brief: as §1
SW-620 = experiment: Growth inhibition of human SW-620 cells at 10 uM incubated for 48 hrs by sulforhodamine B assay relative to control
Method in brief: (§3)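 NCI one-dose screen across a 59-line panel. Cells were grown in RPMI 1640 with 5% FBS and 2 mM L-glutamine, plated and pre-incubated 24 h, then exposed to drug for 48 h at 37 °C, 5% CO2. Adherent cells were fixed with cold TCA (10% final), stained with 0.4% SRB in 1% acetic acid and read at 515 nm. Result is percent growth relative to no-drug control and time-zero cell count.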

SF-539 = experiment: Growth inhibition of human SF-539 cells at 10 uM incubated for 48 hrs by sulforhodamine B assay relative to control; method in brief: as §2
SNB-19 = experiment: Growth inhibition of human SNB-19 cells at 10 uM incubated for 48 hrs by sulforhodamine B assay relative to control; method in brief: as §2
LOX IMVI = experiment: Growth inhibition of human LOX IMVI cells at 10 uM incubated for 48 hrs by sulforhodamine B assay relative to control; method in brief: as §1
Malme-3M = experiment: Growth inhibition of human Malme-3M cells at 10 uM incubated for 48 hrs by sulforhodamine B assay relative to control; method in brief: as §2
SK-MEL-2 = experiment: Growth inhibition of human SK-MEL-2 cells at 10 uM incubated for 48 hrs by sulforhodamine B assay relative to control; method in brief: as §2
SK-MEL-28 = experiment: Growth inhibition of human SK-MEL-28 cells at 10 uM incubated for 48 hrs by sulforhodamine B assay relative to control; method in brief: as §2
SK-MEL-5 = experiment: Growth inhibition of human SK-MEL-5 cells at 10 uM incubated for 48 hrs by sulforhodamine B assay relative to control; method in brief: as §2
UACC-257 = experiment: Growth inhibition of human UACC-257 cells at 10 uM incubated for 48 hrs by sulforhodamine B assay relative to control; method in brief: as §3
UACC-62 = experiment: Growth inhibition of human UACC-62 cells at 10 uM incubated for 48 hrs by sulforhodamine B assay relative to control; method in brief: as §3
IGROV-1 = experiment: Growth inhibition of human IGROV-1 cells at 10 uM incubated for 48 hrs by sulforhodamine B assay relative to control; method in brief: as §1
OVCAR-3 = experiment: Growth inhibition of human OVCAR-3 cells at 10 uM incubated for 48 hrs by sulforhodamine B assay relative to control; method in brief: as §2
OVCAR-4 = experiment: Growth inhibition of human OVCAR-4 cells at 10 uM incubated for 48 hrs by sulforhodamine B assay relative to control; method in brief: as §2
OVCAR-8 = experiment: Growth inhibition of human OVCAR-8 cells at 10 uM incubated for 48 hrs by sulforhodamine B assay relative to control; method in brief: as §2
NCI/ADR-RES = experiment: Growth inhibition of human NCI/ADR-RES cells at 10 uM incubated for 48 hrs by sulforhodamine B assay relative to control; method in brief: as §2
A498 = experiment: Growth inhibition of human A498 cells at 10 uM incubated for 48 hrs by sulforhodamine B assay relative to control; method in brief: as §3
RXF 393 = experiment: Growth inhibition of human RXF 393 cells at 10 uM incubated for 48 hrs by sulforhodamine B assay relative to control; method in brief: as §2
SN12C = experiment: Growth inhibition of human SN12C cells at 10 uM incubated for 48 hrs by sulforhodamine B assay relative to control; method in brief: as §2
TK-10 = experiment: Growth inhibition of human TK-10 cells at 10 uM incubated for 48 hrs by sulforhodamine B assay relative to control; method in brief: as §3
PC-3 = experiment: Growth inhibition of human PC-3 cells at 10 uM incubated for 48 hrs by sulforhodamine B assay relative to control; method in brief: as §2
Hs-578T = experiment: Growth inhibition of human HS-578T cells at 10 uM incubated for 48 hrs by sulforhodamine B assay relative to control; method in brief: as §1
BT-549 = experiment: Growth inhibition of human BT-549 cells at 10 uM incubated for 48 hrs by sulforhodamine B assay relative to control; method in brief: as §1
T47D = experiment: Growth inhibition of human T47D cells at 10 uM incubated for 48 hrs by sulforhodamine B assay relative to control; method in brief: as §3
MDA-MB-468 = experiment: Growth inhibition of human MDA-MB-468 cells at 10 uM incubated for 48 hrs by sulforhodamine B assay relative to control; method in brief: as §1

Row | Compound | inhibition of growth at 10 µM (K562) [%] | inhibition of growth at 10 µM (MOLT-4) [%] | inhibition of growth at 10 µM (SR) [%] | inhibition of growth at 10 µM (EKVX) [%] | inhibition of growth at 10 µM (HOP-62) [%] | inhibition of growth at 10 µM (HOP-92) [%] | inhibition of growth at 10 µM (NCI-H226) [%] | inhibition of growth at 10 µM (NCI-H23) [%] | inhibition of growth at 10 µM (NCI-H322M) [%] | inhibition of growth at 10 µM (NCI-H460) [%] | inhibition of growth at 10 µM (NCI-H522) [%] | inhibition of growth at 10 µM (COLO 205) [%] | inhibition of growth at 10 µM (KM12) [%] | inhibition of growth at 10 µM (SW-620) [%] | inhibition of growth at 10 µM (SF-539) [%] | inhibition of growth at 10 µM (SNB-19) [%] | inhibition of growth at 10 µM (LOX IMVI) [%] | inhibition of growth at 10 µM (Malme-3M) [%] | inhibition of growth at 10 µM (SK-MEL-2) [%] | inhibition of growth at 10 µM (SK-MEL-28) [%] | further results
1 | COc1cc2nc(-c3cccs3)cc(OCCCN3CCC(O)CC3)c2cc1OC | 20 | 20 | 20 | 20 | 20 | 20 | 20 | 20 | 20 | 20 | 20 | 20 | 20 | 20 | 20 | 20 | 20 | 20 | 20 | 20 | inhibition of growth at 10 µM (SK-MEL-5): 20%; inhibition of growth at 10 µM (UACC-257): 20%; inhibition of growth at 10 µM (UACC-62): 20%; inhibition of growth at 10 µM (IGROV-1): 20%; inhibition of growth at 10 µM (OVCAR-3): 20%; inhibition of growth at 10 µM (OVCAR-4): 20%; inhibition of growth at 10 µM (OVCAR-8): 20%; inhibition of growth at 10 µM (NCI/ADR-RES): 20%; inhibition of growth at 10 µM (A498): 20%; inhibition of growth at 10 µM (RXF 393): 20%; inhibition of growth at 10 µM (SN12C): 20%; inhibition of growth at 10 µM (TK-10): 20%; inhibition of growth at 10 µM (PC-3): 20%; inhibition of growth at 10 µM (Hs-578T): 20%; inhibition of growth at 10 µM (BT-549): 20%; inhibition of growth at 10 µM (T47D): 20%; inhibition of growth at 10 µM (MDA-MB-468): 20%
2 | COc1cc2nc(-c3ccc(C(F)(F)F)cc3)cc(OCCN3CCOCC3)c2cc1OC | 13 | 13 | 13 | 13 | 13 | 13 | 13 | 13 | 13 | 13 | 13 | 13 | 13 | 13 | 13 | 13 | 13 | 13 | 13 | 13 | inhibition of growth at 10 µM (SK-MEL-5): 13%; inhibition of growth at 10 µM (UACC-257): 13%; inhibition of growth at 10 µM (UACC-62): 13%; inhibition of growth at 10 µM (IGROV-1): 13%; inhibition of growth at 10 µM (OVCAR-3): 13%; inhibition of growth at 10 µM (OVCAR-4): 13%; inhibition of growth at 10 µM (OVCAR-8): 13%; inhibition of growth at 10 µM (NCI/ADR-RES): 13%; inhibition of growth at 10 µM (A498): 13%; inhibition of growth at 10 µM (RXF 393): 13%; inhibition of growth at 10 µM (SN12C): 13%; inhibition of growth at 10 µM (TK-10): 13%; inhibition of growth at 10 µM (PC-3): 13%; inhibition of growth at 10 µM (Hs-578T): 13%; inhibition of growth at 10 µM (BT-549): 13%; inhibition of growth at 10 µM (T47D): 13%; inhibition of growth at 10 µM (MDA-MB-468): 13%
3 | COc1cc2nc(-c3ccc(Cl)cc3)cc(OCCN3CCOCC3)c2cc1OC | 3 | 3 | 3 | 3 | 3 | 3 | 3 | 3 | 3 | 3 | 3 | 3 | 3 | 3 | 3 | 3 | 3 | 3 | 3 | 3 | inhibition of growth at 10 µM (SK-MEL-5): 3%; inhibition of growth at 10 µM (UACC-257): 3%; inhibition of growth at 10 µM (UACC-62): 3%; inhibition of growth at 10 µM (IGROV-1): 3%; inhibition of growth at 10 µM (OVCAR-3): 3%; inhibition of growth at 10 µM (OVCAR-4): 3%; inhibition of growth at 10 µM (OVCAR-8): 3%; inhibition of growth at 10 µM (NCI/ADR-RES): 3%; inhibition of growth at 10 µM (A498): 3%; inhibition of growth at 10 µM (RXF 393): 3%; inhibition of growth at 10 µM (SN12C): 3%; inhibition of growth at 10 µM (TK-10): 3%; inhibition of growth at 10 µM (PC-3): 3%; inhibition of growth at 10 µM (Hs-578T): 3%; inhibition of growth at 10 µM (BT-549): 3%; inhibition of growth at 10 µM (T47D): 3%; inhibition of growth at 10 µM (MDA-MB-468): 3%
